Tests used:
Cytochrome P450 2A6 [1] = biological target: T1, Cytochrome P450 2A6 (Homo sapiens, UniProt P11509); assay: Inhibition of human CYP2A6 in baculovirus-infected insect cell system using […] as substrate preincubated for 10 mins by fluorescence assay
T1 sequence (P11509 whole entry): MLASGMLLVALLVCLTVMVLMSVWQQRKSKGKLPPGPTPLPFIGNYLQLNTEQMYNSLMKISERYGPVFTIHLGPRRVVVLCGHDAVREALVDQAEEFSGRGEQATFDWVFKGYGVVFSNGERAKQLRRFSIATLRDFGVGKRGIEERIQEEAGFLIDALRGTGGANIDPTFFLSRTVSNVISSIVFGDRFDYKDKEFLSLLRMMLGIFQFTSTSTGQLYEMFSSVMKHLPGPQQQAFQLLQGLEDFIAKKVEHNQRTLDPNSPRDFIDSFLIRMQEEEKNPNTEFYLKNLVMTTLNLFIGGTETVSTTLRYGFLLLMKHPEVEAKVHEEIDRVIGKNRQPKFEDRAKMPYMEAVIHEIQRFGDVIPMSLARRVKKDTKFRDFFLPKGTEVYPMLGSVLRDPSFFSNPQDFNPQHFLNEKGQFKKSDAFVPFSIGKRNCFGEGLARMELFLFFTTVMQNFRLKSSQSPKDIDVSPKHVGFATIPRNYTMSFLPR
How it was run: (§1)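 Coumarin 7-hydroxylation by baculovirus/insect-cell human CYP2A6. Reaction started with NADPH (final 0.33 mM) and preincubated 10 min at 37 °C. Stopped with 10% TCA, then 1.6 M glycine-NaOH added; 7-hydroxycoumarin fluorescence read at ex 355/em 450 nm. Blanks subtracted; activity as % of control; IC50 by nonlinear fitting.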

Cytochrome P450 2A6 [2] = biological target: T1, Cytochrome P450 2A6; assay: Inhibition of human CYP2A6 in baculovirus-infected insect cell system using […] as substrate incubated for 30 mins prior to substrate addition measured after 10 mins by fluorescence assay; details: for inhibition (INH): human, 10 min
Cytochrome P450 2A6 [3] = biological target: T1, Cytochrome P450 2A6; assay: (§2) Irreversible inhibition of human CYP2A6 in baculovirus-infected insect cell system using […] as substrate incubated for 10 mins by fluorescence assay
How it was run: (§3)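 Inactivation: five inhibitor concentrations plus vehicle preincubated various times (including 0 min) with 5–20 pmol CYP2A6 and NADPH. Then diluted 10–40 fold into 50 mM Tris–HCl pH 7.4, 5 mM MgCl2, 10 µM coumarin, 0.3 mM NADPH, 10 min at 37 °C. Kobs from ln activity vs time; Kinact and Ki from double-reciprocal regression.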

CYP2A6 = biological target: T2, CYP2A6 (Homo sapiens, UniProt P11509); assay: as §2; details: human, probe coumarin (printed: coumarin 7); how it was run: as §3
T2 sequence (P11509 whole entry): T1 sequence (P11509 whole entry)

Cytochrome P450 2A6 [4] = biological target: T1, Cytochrome P450 2A6; assay: Competitive inhibition of human CYP2A6 in baculovirus-infected insect cell system assessed as nicotine metabolism after 15 mins
How it was run: (§4)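 Nicotine oxidation by expressed CYP2A6 (with P450 reductase and cytochrome b5): 10 pmol CYP and 10 pmol b5/ml, 1 mM NADPH, 50 µl cytosol, 50 mM Tris–HCl pH 7.4, 37 °C, 15 min. Stopped with 4% v/v Na2CO3; 5-methylcotinine internal standard; nicotine and metabolites quantified by HPLC. Drug concentrations expressed as free base.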

Cytochrome P450 2A6 [5] = biological target: T1, Cytochrome P450 2A6; assay: Inhibition of human CYP2A6 in baculovirus-infected insect cell system using […] as substrate in presence of mouse liver cytosolic fraction by fluorescence assay
Cytochrome P450 2A6 [6] = biological target: T1, Cytochrome P450 2A6; assay: Reversible inhibition of human CYP2A6 in baculovirus-infected insect cell system using […] as substrate preincubated for 10 mins by fluorescence assay; how it was run: as §1
Cytochrome P450 2A6 [7] = biological target: T1, Cytochrome P450 2A6; assay: Mixed-type inhibition of human CYP2A6 in baculovirus-infected insect cell system assessed as nicotine metabolism after 15 mins; how it was run: as §4
Cytochrome P450 2A6 [8] = biological target: T1, Cytochrome P450 2A6; assay: Irreversible inhibition of human CYP2A6 in baculovirus-infected insect cell system assessed as nicotine metabolism after 15 mins; how it was run: as §4

| Compound | IC50 (Cytochrome P450 2A6 [1]) | inhibition (INH) (Cytochrome P450 2A6 [2]) | also measured |
| --- | --- | --- | --- |
| Cc1ccc(C#N)cc1 | 8.1 µM | – | – |
| NCc1cc2ccccc2s1 | – | Active | Ki (Cytochrome P450 2A6 [1]): 0.01 µM |
| O=Cc1cc2ccccc2[nH]1 | 11 µM | – | IC50 (Cytochrome P450 2A6 [2]): 1.8 µM; Ki (Cytochrome P450 2A6 [3]; read-out: Ki): 2.4 µM; kinact at 10 min (CYP2A6): 0.00133 s⁻¹ |
| O=Cc1cc2ccccc2o1 | 17 µM | – | – |
| Brc1ccc2[nH]ccc2c1 | 7.4 µM | Active | – |
| O=Cc1cc2cnccc2s1 | 0.3 µM | Active | Ki (Cytochrome P450 2A6 [4]): 1.1 µM; inhibition (INH) (Cytochrome P450 2A6 [5]): Not Active; inhibition (INH) (Cytochrome P450 2A6 [6]): Active; Ki (Cytochrome P450 2A6 [1]): 0.07 µM |
| O=Cc1cc2ccncc2s1 | 0.4 µM | Active | Ki (Cytochrome P450 2A6 [4]): 4.2 µM; inhibition (INH) (Cytochrome P450 2A6 [5]): Not Active; Ki (Cytochrome P450 2A6 [1]): 0.06 µM |
| NCc1csc2ccc(Cl)cc12 | 0.4 µM | Active | Ki (Cytochrome P450 2A6 [7]): 6 µM; Ki (Cytochrome P450 2A6 [1]): 0.09 µM |
| CNCc1cc2ccccc2s1 | 0.5 µM | Active | – |
| NCc1csc2ccc(Br)cc12 | 0.7 µM | Active | Ki (Cytochrome P450 2A6 [7]): 0.8 µM; inhibition (INH) (Cytochrome P450 2A6 [6]): Active; Ki (Cytochrome P450 2A6 [1]): 0.2 µM |
| O=Cc1ccc2sccc2c1 | 0.9 µM | Active | – |
| NCc1cc2cnccc2s1 | 1 µM | Active | – |
| CN(C)Cc1cc2cnccc2s1 | 1.4 µM | Active | Ki (Cytochrome P450 2A6 [4]): 0.5 µM; inhibition (INH) (Cytochrome P450 2A6 [6]): Active; Ki (Cytochrome P450 2A6 [1]): 0.6 µM |
| CNCc1cc2cnccc2s1 | 1.5 µM | Active | – |
| CNCc1cc2cccnc2s1 | 2.2 µM | Active | Ki (Cytochrome P450 2A6 [1]): 0.8 µM |
| O=Cc1cc2ccccc2s1 | 3.2 µM | – | IC50 (Cytochrome P450 2A6 [2]): 0.8 µM; Ki (Cytochrome P450 2A6 [3]; read-out: Ki(app)): 0.13 µM |
| Cc1ccc2sc(C=O)cc2c1 | 3.4 µM | Active | – |
| O=Cc1csc2ccc(Br)cc12 | 5 µM | – | IC50 (Cytochrome P450 2A6 [2]): 0.5 µM; Ki (Cytochrome P450 2A6 [3]; read-out: Ki(app)): 1.5 µM |
| NCc1cc2ccncc2s1 | 5.2 µM | Active | – |
| NC(=S)c1csc2ccncc12 | 6.6 µM | Active | – |
| O=Cc1cc2cccnc2s1 | 8 µM | – | IC50 (Cytochrome P450 2A6 [2]): 0.4 µM; Ki (Cytochrome P450 2A6 [3]; read-out: Ki): 2.4 µM; kinact at 10 min (CYP2A6): 0.00133 s⁻¹ |
| O=Cc1cccc2ccsc12 | 11 µM | Active | – |
| OCc1cc2ccccc2s1 | 18 µM | Active | – |

| Compound | IC50 (Cytochrome P450 2A6 [1]) | inhibition (INH) (Cytochrome P450 2A6 [2]) | also measured |
| --- | --- | --- | --- |
| OCc1csc2ccccc12 | 37 µM | Active | – |
| N#Cc1csc2ccc(Cl)cc12 | 41 µM | Active | – |
| N#CCc1csc2ccc(Cl)cc12 | 51 µM | Active | – |
| Cc1csc2ccc(Cl)cc12 | 88 µM | Active | – |
| O=C(Cl)c1csc2ccccc12 | 270 µM | – | – |
| O=Cc1ccc2occc2c1 | 0.4 µM | – | IC50 (Cytochrome P450 2A6 [2]): 0.05 µM; Ki (Cytochrome P450 2A6 [4]): 5.5 µM; inhibition (INH) (Cytochrome P450 2A6 [5]): Not Active; Ki (Cytochrome P450 2A6 [3]; read-out: Ki): 2.4 µM; kinact at 10 min (CYP2A6): 0.00133 s⁻¹; Ki (Cytochrome P450 2A6 [1]): 0.07 µM |
| N#Cc1ccc2occc2c1 | 1.6 µM | – | IC50 (Cytochrome P450 2A6 [2]): 0.6 µM; Ki (Cytochrome P450 2A6 [8]): 0.2 µM; Ki (Cytochrome P450 2A6 [3]; read-out: Ki): 2.4 µM; kinact at 10 min (CYP2A6): 0.00133 s⁻¹; Ki (Cytochrome P450 2A6 [1]): 0.1 µM |
| N#Cc1cc2ccccc2o1 | 52 µM | – | – |
| O=Cc1cc2cc(Br)ccc2o1 | 72 µM | – | – |
| OCc1cc2cc(Br)ccc2o1 | < 100 µM | – | – |
| NCc1cc2cc(Br)ccc2o1 | < 100 µM | – | – |
| O=CCc1coc2ccccc12 | < 100 µM | – | – |
| Brc1cc2ccccc2o1 | 140 µM | – | – |
| O=Cc1ccc2[nH]ccc2c1 | 0.4 µM | Active | Ki (Cytochrome P450 2A6 [4]): 1.8 µM; inhibition (INH) (Cytochrome P450 2A6 [5]): Not Active; Ki (Cytochrome P450 2A6 [1]): 0.07 µM |
| Cn1ccc2cc(C=O)ccc21 | 0.68 µM | Active | – |
| O=Cc1ccc2cc[nH]c2c1 | 1.5 µM | Active | – |
| Cn1ccc2ccc(C=O)cc21 | 8.4 µM | Active | – |
| O=Cc1c[nH]c2cccc(Br)c12 | 12 µM | Active | Ki (Cytochrome P450 2A6 [1]): 8.6 µM |
| Cc1cc2cc(N)ccc2[nH]1 | 34 µM | Active | – |
| O=Cc1c[nH]c2cc(Br)ccc12 | 57 µM | Active | Ki (Cytochrome P450 2A6 [1]): 3.3 µM |
| CCc1ccc(C#N)cc1 | 7.4 µM | – | – |
| O=Cc1c[nH]c2ccccc12 [3-FORMYLINDOLE] | 79 µM | Active | Ki (Cytochrome P450 2A6 [1]): 11 µM |

From ChEMBL document CHEMBL3352764, “Rational design of novel CYP2A6 inhibitors” (Bioorg Med Chem, 2014)
